Rows were chosen to be rich in hits. Some 3.5% of all compounds tested hit in one or more screens of this group.
RGS4 block – inhibitors of human RGS4 | AID 463165 | 310,000 compounds, 0.45% hits | P49798 | HEK293 M3R/RGS4 inducible, Fluo-4 calcium flux; stronger effect = higher value; triggered by carbachol at its EC20 | B-score at 10 µM;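 active = B-score, a plate-corrected calcium signal, over three deviations above library mean, with baseline fluorescence within five deviations of library mean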;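 also: RGS4 expression induced by doxycycline in cells with stable M3 receptor; B-score is computed from the integrated fluorescence ratio over baseline after carbachol; higher B-score means a larger calcium signal and so more RGS4 inhibition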
Target sequence (P49798 whole entry, looked up): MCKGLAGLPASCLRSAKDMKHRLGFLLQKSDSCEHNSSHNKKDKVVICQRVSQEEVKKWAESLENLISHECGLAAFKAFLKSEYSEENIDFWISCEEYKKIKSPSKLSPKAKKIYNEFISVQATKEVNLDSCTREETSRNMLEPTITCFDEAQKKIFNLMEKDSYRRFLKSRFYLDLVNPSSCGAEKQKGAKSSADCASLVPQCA
RGS4 act – potentiators or activators of RGS4; 310,000 compounds, 0.92% hits; HEK293 M3R/inducible RGS4, carbachol calcium flux Fluo4; stronger effect = lower value; B-score at 10 µM;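 active = B-score of the integrated calcium signal more than 4 SD below the library mean, with starting fluorescence not abnormally high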;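 also: negative B-score means reduced calcium response which marks RGS4 activation or potentiation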
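Reagent: ECmax carbachol challenge; Test system: M3R-expressing HEK293 line, RGS4 induced by doxycycline; Schedule: overnight RGS4 induction, 30 min dye load 37 °C, 20 min compound RT; Detection: calcium dye Fluo4 fluorescence; Read-out: Agonist-evoked peak-minus-minimum fluorescence over baseline, integrated ratio, B score.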
MrgX1 PAM – allosterically activates human MrgX1 receptor signaling; Q96LB2; MrgX1-HEK293, Fluo-4 calcium flux, FDSS; stronger effect = higher value; B-score at 10 µM; 310,000 compounds, 0.63% hits;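 active = plate-corrected calcium response at least 3 library SD above typical, normal starting fluorescence, not activating the receptor alone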;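 also: compound read alongside a low EC10 to EC30 dose of BAM8-22 agonist; peak minus trough fluorescence over baseline measured at the second addition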
MrgX1 agonist – activates human MrgX1 receptor signaling. Q96LB2. MrgX1-HEK293 cells, Fluo-4 calcium fluorescence, agonist mode; stronger effect = higher value. B-score at 10 µM. 310,000 compounds, 0.44% hits. AID 588627;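 active = calcium response B-score plate-corrected fluorescence ratio at least 3 library SD, with starting fluorescence B-score inside 5 SD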
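Assay system: MrgX1-expressing HEK293 cells / Amount: fifteen thousand cells per well / Doses: test compound in the initial addition of three / Timing: cells plated overnight, dye loaded 0.5 h 37 °C, 0.5 h room temperature / Technique: kinetic calcium dye fluorescence, Fluo-4 NW / Control set: positive and negative controls per plate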
MrgX1 antag – antagonists of human MrgX1 receptor | Q96LB2 | MRGX1-HEK293 calcium flux, Fluo-4, BAM8-22 antagonism; stronger effect = lower value | B-score at 10 µM | 310,000 compounds, 1.3% hits | AID 588676;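 active = calcium-response B-score plate-corrected more than 3 library SD below zero, starting fluorescence within 5 deviations, no agonist response on first addition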;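 also: peak minus trough fluorescence over baseline after final BAM8-22 challenge near maximal dose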
RGS4 inh valid – RGS4 inhibitor validation. 1,700 compounds, 65% hits. HEK293 M3R/RGS4, carbachol calcium Fluo-4 fluorescence; carbachol added at its EC20; 0 = buffer wells, 100 = carbachol control. shares compounds with RGS4 block. calcium response, % at 10 µM;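 active = duplicate-averaged calcium response above the buffer-only control mean plus 5 SD of those controls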;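 also: integrated fluorescence ratio F max minus min over baseline F0; higher response in RGS4-induced cells means RGS4 inhibition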
M3R Ca ctr – non-induced cell nonspecific activity of RGS4 inhibitors; shares compounds with RGS4 block; HEK293 M3R non-induced, carbachol calcium Fluo-4; submaximal (EC20) carbachol stimulus; buffer wells 0%, carbachol control wells 100%; activity (percent), % at 10 µM; 1,900 compounds, 20% hits; AID 493000; call rule not given here;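 also: RGS4 induction absent so cells express M3R without RGS4; higher means more calcium signal and flags a non-specific hit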
RGS4 inh ctr2 – second counter-screen for RGS4 inhibitors: non-induced cells without carbachol; AID 493001; shares compounds with RGS4 block; 1,900 compounds, 22% hits; calcium response (agonist-mode artifact), % at 10 µM; HEK293 M3R/RGS4 non-induced, Fluo-4 calcium, no carbachol; normalised: buffer wells 0%, carbachol wells 100%;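 active = duplicate-averaged calcium rise in uninduced cells above buffer wells' mean plus 5 SD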
* = called active by the depositor; i = inactive; x = not tested or not shown.

SMILES | RGS4 block | RGS4 act | MrgX1 PAM | MrgX1 agonist | MrgX1 antag | RGS4 inh valid | M3R Ca ctr | RGS4 inh ctr2
COc1cc2c(cc1OC)-c1cc(Nc3ccc(N(C)C)cc3)nc(=O)n1CC2 | 5.6* | i | i | i | i | 7.0%* | 36%* | i
O=C(CN(Cc1ccccc1)S(=O)(=O)c1ccccc1)N/N=C/c1ccc2c(c1)OCO2 | i | i | i | i | i | x | i | i
CCOc1cc(/C=C2\C(=N)N3N=C(N4CCCCC4)SC3=NC2=O)ccc1OC(=O)c1ccco1 | i | i | i | i | i | x | x | x
O=C(NCCc1ccc(Cl)cc1Cl)c1cncc(Br)c1 | i | i | i | i | i | x | x | x
NS(=O)(=O)c1cccc(NC(=O)COC(=O)c2cc(-c3ccc(Cl)cc3)nc3ccccc23)c1 | 5.6* | i | i | i | i | 14%* | i | i
CCN(CC)CCCC(C)NC(=O)c1ccc(C(F)(F)F)cc1 (stereo not drawn) | i | i | i | i | i | x | x | x
Cc1cccc(N2C(=O)/C(=C/c3cccnc3)SC2=S)c1 | 4.9* | i | i | i | i | 19%* | 42%* | i
Cc1ccc(C)c(N(CC(=O)N2CCCCCC2)S(C)(=O)=O)c1 | i | i | i | i | i | x | x | x
CCC1(C)Cc2ccccc2-c2nc(NCCCO)[nH]c(=O)c21 (stereo not drawn) | i | i | i | i | i | x | 39%* | i
O=C1NC(=Nc2ccc(Cl)cc2)/C(=C/c2ccco2)S1 | i | i | i | i | i | x | x | x
c1ccc(Nc2nc(N3CCCCC3)nc(N3CCNCC3)n2)cc1 | i | i | i | i | i | i | i | 16%*
Cc1nc(Nc2nc3ccccc3o2)nc(C)c1C(=O)Nc1ccc(F)cc1 | 4.7* | i | i | i | i | 7.0%* | i | i
CC(=O)CCS(=O)(=O)c1ccc(Oc2ccc(S(=O)(=O)CCC(C)=O)cc2)cc1 | 5.2* | i | i | i | i | 22%* | i | i
COC(=O)c1cc2c(ccn2-c2ccc(F)cc2)n1CC(C)C | 11* | i | i | i | i | 36%* | i | i
Cn1c(N)c(C(=O)Nc2cccc(Cl)c2)c(=O)n(C)c1=O | i | i | i | i | i | x | x | x
Cn1c(SCC(=O)Nc2ccc(NC(=O)c3cccc(F)c3)cc2)nnc1-c1ccncc1 | i | i | i | i | i | x | x | x
COc1cc(/C=C2\COC/C(=C\c3cc(OC)c(OC)c(OC)c3)C2=O)cc(OC)c1OC | 6.4* | i | x | x | x | 20%* | i | i
CC(=O)C1=C(C)OC(N)=C(C#N)C1c1cc2cc(C)c(C)cc2nc1Cl (stereo not drawn) | 15* | i | i | i | i | 5.0%* | i | i
COC(=O)Cc1[nH]nc2c1C1(C(=O)N(Cc3ccccc3)c3ccccc31)C(C#N)=C(N)O2 (stereo not drawn) | i | i | i | i | i | x | i | i
CC(C)(CC(=O)O)CC(=O)N1CCN(c2cc(C(F)(F)F)nc3ccccc23)CC1 | 5* | i | i | i | i | i | i | i
COc1ccccc1-n1cc(CN2CCN(C3CCCC3)C(CCO)C2)cn1 (stereo not drawn) | i | i | i | i | i | x | x | x
O=C(/C=C/c1ccccn1)c1cc(Br)ccc1O | 7* | i | i | i | i | 12%* | 36%* | i
C=CCc1c(C)nc(SC)nc1Nc1ccc(C(=O)O)cc1 | i | i | i | i | i | x | x | x
O=C(CSc1nc2c(cnn2-c2ccc(F)cc2)c(=O)[nH]1)N1CCCc2ccccc21 | i | i | i | i | i | i | i | i
